The source of these data is paper PMC10239344 (ChemMedChem, 2023).

Structures are written as SMILES. Like-named read-outs stand apart in the source and are kept apart here.

The target in assay [1] is T1, K. pneumoniae LpxH (KpLpxH) (Klebsiella pneumoniae subsp. pneumoniae, UniProt A6T5R0).
T1 sequence (A6T5R0 1-240): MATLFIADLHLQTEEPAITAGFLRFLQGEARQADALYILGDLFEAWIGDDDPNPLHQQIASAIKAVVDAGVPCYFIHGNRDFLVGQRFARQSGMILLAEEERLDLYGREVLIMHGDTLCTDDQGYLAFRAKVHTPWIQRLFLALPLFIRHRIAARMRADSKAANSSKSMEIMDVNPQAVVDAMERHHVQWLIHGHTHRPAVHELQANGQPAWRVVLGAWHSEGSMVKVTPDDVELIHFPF
To be noted: cited from earlier work; for Percentage Activity of KpLpxH (vi/v0) / Percentage Inhibition of KpLpxH: 0.1 μM inhibitor, previously reported.

Assay [2] has as its target T1, K. pneumoniae LpxH (KpLpxH). Put plainly: LpxE-coupled malachite green LpxH activity assay. Format: biochemical. The method, boiled down:
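Enzyme/inhibitor and substrate mixes were preincubated 10 min at 37 °C, then combined (final 100 μM UDP-DAGn, 10 ng/mL enzyme). Aliquots were EDTA-quenched, then A. aeolicus LpxE 5 μg/mL was added for 30 min at 37 °C. Formic acid stop; malachite green A620. Triplicates; activity normalized to DMSO control; IC50 fit converted to competitive KI.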

One may read the IC50 as the concentration that gives 50% inhibition. As usually defined, the Ki is the equilibrium dissociation constant of an inhibitor or competing ligand from its target.

In the case of `CC(=O)N1CCc2cc(S(=O)(=O)N3CCN(c4cccc(C(F)(F)F)c4)CC3)ccc21` [Compound 1], in assay [1], the “Percentage Activity of KpLpxH (vi/v0)” value is 78^[16] % and the “Percentage Inhibition of KpLpxH” value is 22^[16] %.

As to `CC(=O)N1CCc2cc(S(=O)(=O)N3CCN(c4cc(Cl)cc(C(F)(F)F)c4)CC3)ccc21` [Compound 2], in assay [1], the “Percentage Activity of KpLpxH (vi/v0)” value is on record as 21% and the “Percentage Inhibition of KpLpxH” value is 79^[16] %. In addition, the “Percentage Activity of KpLpxH (vi/v0)” value in assay [1] (listed as 2 (JH-LPH-33)) is 21^[16] %. Further, the concentration for half-maximal inhibition (IC50) in assay [1] (read-out: IC50 of KpLpxH inhibition, reported value) is 26 nM. Besides, in assay [1] (read-out: KI for KpLpxH, reported value), the Ki was 10 nM.

In the case of `O=C(CCCCCNC(=O)Nc1ccc(S(=O)(=O)N2CCN(c3cc(Cl)cc(C(F)(F)F)c3)CC2)cc1)NO` [Compound 13], in assay [2] (0.1 μM inhibitor), the “Percentage Inhibition of KpLpxH” value amounted to 97%. In addition, the inhibition constant (Ki) in assay [2] (read-out: KI for KpLpxH, from IC50, competitive binding mode, KM 68.1 μM) amounted to 3.1 nM.
